Assays:
[1] = Inhibition of rabbit small-intestinal Acyl coenzyme A:cholesterol acyltransferase 1; design: species or system Oryctolagus cuniculus
How it was run: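 Source: intestinal mucosa microsomes from cholesterol-fed Japanese white rabbits. Mucosa homogenized in 40 mM phosphate pH 7.4 with 30 mM EDTA, 50 mM KCl and 0.1 M sucrose; spun 10000g for 30 min, then 105000g for 1 h, at 4 °C.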

[2] = test system: Rattus norvegicus; assay: Serum total cholesterol-lowering activity in the cholesterol-fed rats expressed as the ratio of the observed reduction to the difference between the control and normal levels 100 (10 mg/kg po); type: functional
How it was run: (§1)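 Male Wistar rats (8–9 weeks, 200 g, n = 6/group) on normal chow for 7 days, then a 2% cholesterol/1% cholic acid/12% coconut oil diet for 3 days. Compound in 0.5% methyl cellulose given orally once daily for 3 days at the listed dose; controls got vehicle. After a 16 h fast, aortic blood taken; serum cholesterol measured enzymatically. % change = (A−B)/(B−C)×100, with B = control and C = normal-diet rats.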

[3] = Ability to inhibit rabbit liver Acyl coenzyme A:cholesterol acyltransferase 1; design: species or system Oryctolagus cuniculus
How it was run: (§2)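 Liver microsomes from Japanese white rabbits, prepared in 0.154 M phosphate buffer pH 7.4 with 40 mM NaF. Assay mix: 36 μM BSA, 2 mM DTT, 0.5 mg/mL microsomes, sonicated liposomes (PC:PS:cholesterol 3:1:8, 8 mg/mL cholesterol). Compound added as 1% (v/v) DMSO solution, preincubated 3 min at 37 °C. Reaction started with 43 μM [14C]oleoyl-CoA, 10 min at 37 °C. Cholesteryl oleate radioactivity measured; IC50 determined.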

[4] = test system: Rattus norvegicus; assay: Serum total cholesterol-lowering activity in the cholesterol-fed rat expressed as the ratio of the observed reduction to the difference between the control and normal levels 100 (0.1 mg/kg po); type: functional; how it was run: as §1
[5] = test system: Rattus norvegicus; assay: Serum total cholesterol-lowering activity in the cholesterol-fed rat expressed as the ratio of the observed reduction to the difference between the control and normal levels 100 (0.3 mg/kg, po); type: functional; how it was run: as §1
[6] = species: Rattus norvegicus; assay: IC50 is the concentration that inhibits 50% of the enzyme activity was evaluated by measuring the ability to inhibit acetyl-LDL-induced cholesteryl ester accumulation in rat peritoneal macrophages.; type: functional
How it was run: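 Peritoneal macrophages from nonstimulated male Wistar rats (250–300 g), 3 × 10^6 per dish in 10% FBS-DMEM, adhered 2 h at 37 °C in 5% CO2. Washed in 3% BSA-DMEM, then incubated 16 h with 25 µg/mL acetylated human LDL, [14C]oleate-BSA and compound. Lipids extracted in hexane–2-propanol with [3H]cholesteryl oleate recovery standard. Cholesteryl oleate isolated by TLC and counted; IC50 determined for ester accumulation.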

[7] = test system: Rattus norvegicus; assay: Serum total cholesterol-lowering activity in the cholesterol-fed rats expressed as the ratio of the observed reduction to the difference between the control and normal levels 100 (3 mg/kg po); type: functional; how it was run: as §1
[8] = Ability to inhibit rabbit liver Acyl coenzyme A:cholesterol acyltransferase 1.; design: species or system Oryctolagus cuniculus; how it was run: as §2
[9] = test system: Rattus norvegicus; assay: Serum total cholesterol-lowering activity in the cholesterol-fed rats expressed as the ratio of the observed reduction to the difference between the control and normal levels 100. (0.3 mg/kg, po); type: functional; how it was run: as §1
[10] = test system: Rattus norvegicus; assay: Serum total cholesterol-lowering activity in the cholesterol-fed rats expressed as the ratio of the observed reduction to the difference between the control and normal levels 100 (0.1 mg/kg po); type: functional; conditions: in the assay text read “1 mg/kg po” for “0.1 mg/kg po”; how it was run: as §1
[11] = test system: Rattus norvegicus; assay: Serum total cholesterol-lowering activity in the cholesterol-fed rats expressed as the ratio of the observed reduction to the difference between the control and normal levels 100 (0.3 mg/kg po); type: functional; how it was run: as §1
[12] = test system: Rattus norvegicus; assay: Serum total cholesterol-lowering activity in the cholesterol-fed rat expressed as the ratio of the observed reduction to the difference between the control and normal levels 100 (3 mg/kg po); type: functional; how it was run: as §1

Row | SMILES | IC50 [1] [nM] | other results
1 | CCCCCCCCCCCCC(C)(C)C(=O)Nc1c(OC)ccc2c1OCCC2=O | 7.5 | 
2 | Cc1cc(C)c2c(c1NC(=O)C(C)(C)CCCCCOc1ccc(Cl)cc1)OCCC2=O | 400 | 
3 | Cc1ccc2c(c1NC(=O)C(C)(C)CCCCCOc1ccc(Cl)cc1)OCCC2=O | 470 | Change [2]: -53%
4 | CCCCCCCCCCOc1ccc2c(c1NC(=O)C(C)(C)CCCCCCOc1ccc(Cl)cc1)OCCC2=O | 140 | 
5 | CCCCCCCCCCC(C)(C)C(=O)Nc1c(Cl)ccc2c1OCCC2=O | 150 | 
6 | COc1ccc2c(c1NC(=O)C(C)(C)CCCCCCOCC(C)C)OCCC2=O | 26 | 
7 | Cc1ccc2c(c1NC(=O)c1ccccc1)OCCC2=O | > 1000 | 
8 | CCCCCCCCCCC1(C(=O)Nc2c(C)ccc3c2OCCC3=O)CCCC1 | 170 | 
9 | COc1ccc2c(c1NC(=O)C(C)(C)CCCc1ccc(CC(C)C)cc1)OCCC2=O | 17 | 
10 | CCCCCCCCCCC(C)(C)C(=O)Nc1c(OC)ccc2c(=O)ccoc12 | 77 | 
11 | CCCCCCCCCCC(C)(C)C(=O)Nc1c(OC)ccc2c1OCCC2=O | 13 | IC50 [3]: 16 nM; Change [4]: -61%; Change [5]: -66%; IC50 [6]: 160 nM
12 | COc1ccc2c(c1NC(=O)C(C)(C)CCCCCCc1ccccc1)OCCC2=O | 44 | 
13 | Cc1ccc2c(=O)ccoc2c1NC(=O)C(C)(C)CCCCCOc1ccc(Cl)cc1 | > 500 | 
14 | CCCCCCCCCCC(C)(C)C(=O)Nc1c(OC)ccc2c1OCCC2 | 180 | 
15 | CCCCCCCCCCOc1cc(C)c(C(=O)Nc2c(OC)ccc3c2OCCC3=O)c(C)c1 | > 200 | 
16 | CCCCCCCCCCC(C)(C)C(=O)Nc1c(OC)ccc2c(=O)cc(CC)oc12 | 780 | 
17 | CCCCCCOc1ccc(CCCC(C)(C)C(=O)Nc2c(OC)ccc3c2OCCC3=O)cc1 | 16 | Change [7]: -65%
18 | CCCCCCCCCCC(C)(C)C(=O)Nc1c(C)ccc2c1OCCC2=O | 210 | 
19 | COc1ccc2c(c1NC(=O)c1ccc(OCCCCCCOc3ccc(Cl)cc3)cc1)OCCC2=O | 26 | IC50 [8]: 59 nM; Change [7]: -79%; Change [9]: -56%; IC50 [6]: 220 nM
20 | COc1ccc(C(=O)Nc2c(C)ccc3c2OCCC3=O)cc1 | > 1000 | 
21 | CC(C)(C)C(=O)Nc1c(OCCCCCCc2ccccc2)ccc2c1OCCC2=O | 24 | 
22 | COc1ccc2c(c1NC(=O)c1ccc(OCCCCCCOCC(C)C)cc1)OCCC2=O | 40 | 

Row | SMILES | IC50 [1] [nM] | other results
23 | Cc1ccc2c(c1NC(=O)C(C)(C)Cc1ccccc1)OCCC2=O | > 1000 | 
24 | CCCCCCCCCCC(C)(C)C(=O)Nc1c2c(cc([N+](=O)[O-])c1OC)C(=O)CCO2 | 34 | 
25 | CCCOCCCCCCC(C)(C)C(=O)Nc1c(OC)ccc2c1OCCC2=O | 30 | 
26 | COc1ccc2c(c1NC(=O)C(C)(C)CCCCCCOc1ccc(Cl)cc1)C(=O)CCO2 | 180 | 
27 | CCCCCCCCCCOc1ccc2c(c1NC(=O)C(C)(C)CCCCCCCCCC)OCCC2=O | 850 | 
28 | CCCCCCCCCCOc1ccc(C(=O)Nc2c(OC)ccc3c2OCCC3=O)cc1 | 12 | 
29 | CCCCCCCCCCC(C)(C)C(=O)Nc1c2c(cc(N(C)C)c1OC)C(=O)CCO2 | > 200 | 
30 | CCCCCCCCCCOc1ccc(C(=O)Nc2c(OCCCCCCCCCC)ccc3c2OCCC3=O)cc1 | > 100 | 
31 | CCCc1ccc(CCCC(C)(C)C(=O)Nc2c(OC)ccc3c2OCCC3=O)cc1 | 27 | Change [10]: -54%
32 | COc1ccc2c(c1NC(=O)C(C)(C)CCCCCCOc1ccc(Cl)cc1)OCCC2=O | 64 | Change [11]: -53%; Change [9]: -53%
33 | COc1ccc(OCCCCOc2ccc3c(c2NC(=O)C(C)(C)C)OCCC3=O)cc1 | 43 | 
34 | CCCCCCCCCCC(C)(C)C(=O)Nc1c(OC)c(NC)cc2c1OCCC2=O | 49 | 
35 | CCCCCCCCCCC1(C(=O)Nc2c(C)ccc3c2NCCC3=O)CCCC1 | 430 | 
36 | Cc1ccc2c(c1NC(=O)C(C)(C)CCCCOc1ccc(Cl)cc1)OCCC2=O | 510 | 
37 | CCCCCCCCC(C)(C)C(=O)Nc1c(OC)ccc2c1OCCC2=O | 31 | 
38 | CCCCCCCCCCC(C)(C)C(=O)Nc1c(OCCC)ccc2c1OCCC2=O | 14 | 
39 | CCCCCCCCCCOc1ccc2c(c1NC(C)=O)OCCC2=O | 300 | 
40 | CCCCCCCCCCOc1ccc2c(c1NC(=O)C(C)(C)C)OCCC2=O | 14 | IC50 [3]: 22 nM; Change [5]: -45%; IC50 [6]: 130 nM
41 | CCCCCCCCCCOc1ccc2c(=O)ccoc2c1NC(=O)C(C)(C)C | 130 | 
42 | CCCCCCCCCCOc1ccc2c(c1NC(=O)c1ccc(OCCCCCCOc3ccc(Cl)cc3)cc1)OCCC2=O | 540 | 
43 | CCCCCCCCCCC(C)(C)C(=O)Nc1c(OC)cc(OC)cc1OC [CL-976] | 140 | IC50 [3]: 149 nM; Change [12]: -50%; IC50 [6]: 3800 nM
